Test results as given in ChEMBL document CHEMBL2177098, “Synthesis and evaluation of novel ¹⁸F labeled 2-pyridinylbenzoxazole and 2-pyridinylbenzothiazole derivatives as ligands for positron emission tomography (PET) imaging of β-amyloid plaques” (J Med Chem, 2012).

Columns and labels:
Heart [1] = experiment: Drug uptake in ICR mouse heart at 370 kBq/100 ul, iv at 2 mins by gamma-counting analysis; assay type: ADME, organism-based; conditions: in vivo
Outline: (§1)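 Male ICR mice (5 weeks, about 20 g) got 18F tracer in saline (370 KBq per 100 μL) via tail vein; n = 5 per time point, killed at 2, 10, 30, 60 min. Organs weighed and γ-counted; percent dose per gram wet tissue from comparison with diluted injectate aliquots.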

Bone [2] = experiment: Drug uptake in ICR mouse bone at 370 kBq/100 ul, iv at 30 mins by gamma-counting analysis; assay type: ADME, organism-based, Bone element; conditions: in vivo, 0.5 h; outline: as §1
Spleen [3] = experiment: Drug uptake in ICR mouse spleen at 370 kBq/100 ul, iv at 30 mins by gamma-counting analysis; assay type: ADME, organism-based; conditions: in vivo, 0.5 h; outline: as §1
[4] = Metabolic stability in mouse plasma at 1.85 MBq after 60 mins by HPLC analysis; assay type: ADME, cell-free; conditions: read-out: Stability
Outline: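 Purified tracer (1.85 MBq) was incubated with 100 μL mouse plasma at 37 °C for 2, 10, 30 and 60 min. Read-out was the percentage of activity remaining as intact tracer.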

[5] = n-Octanol-PBS buffer partition coefficient, log D of the compound at 1.5 MBq after 3 mins at pH 7.4; assay type: physicochemical
Outline: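 The tracer was partitioned between n-octanol and PBS by vortexing for 3 min at room temperature, then centrifuged for 5 min at 3000 rpm. Samples of the octanol (50 μL) and aqueous (500 μL) layers were counted. log D is the log of the octanol/PBS counts-per-gram ratio. The octanol layer was repartitioned until values were consistent. Measured in triplicate and repeated three times.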

Kidney [6] = experiment: Drug uptake in ICR mouse kidney at 370 kBq/100 ul, iv at 2 mins by gamma-counting analysis; assay type: ADME, organism-based; conditions: in vivo; outline: as §1
Intestine [7] = experiment: Drug uptake in ICR mouse intestine assessed per organ at 370 kBq/100 ul, iv at 60 mins by gamma-counting analysis; assay type: ADME, organism-based; conditions: in vivo, 1 h
Outline: (§2)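 Male ICR mice (5 weeks, about 20 g) got 18F tracer in saline (370 KBq per 100 μL) via tail vein; n = 5 per time point, killed at 2, 10, 30, 60 min. Organs removed and γ-counted against diluted injectate; expressed as % injected dose per organ.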

Kidney [8] = experiment: Drug uptake in ICR mouse kidney at 370 kBq/100 ul, iv at 30 mins by gamma-counting analysis; assay type: ADME, organism-based; conditions: in vivo, 0.5 h; outline: as §1
Liver [9] = experiment: Drug uptake in ICR mouse liver at 370 kBq/100 ul, iv at 30 mins by gamma-counting analysis; assay type: ADME, organism-based; conditions: in vivo, 0.5 h; outline: as §1
Kidney [10] = experiment: Drug uptake in ICR mouse kidney at 370 kBq/100 ul, iv at 60 mins by gamma-counting analysis; assay type: ADME, organism-based; conditions: in vivo, 1 h; outline: as §1
Brain [11] = experiment: Drug uptake in ICR mouse brain at 370 kBq/100 ul, iv at 2 mins by gamma-counting analysis; assay type: ADME, organism-based; conditions: in vivo; outline: as §1
Spleen [12] = experiment: Drug uptake in ICR mouse spleen at 370 kBq/100 ul, iv at 2 mins by gamma-counting analysis; assay type: ADME, organism-based; conditions: in vivo; outline: as §1
Stomach [13] = experiment: Drug uptake in ICR mouse stomach assessed per organ at 370 kBq/100 ul, iv at 60 mins by gamma-counting analysis; assay type: ADME, organism-based; conditions: in vivo, 1 h
Outline: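 Normal male ICR mice (5 weeks, about 20 g) received the ¹⁸F tracer in saline (370 KBq per 100 μL) by tail-vein injection. Groups of n = 5 were killed at 2, 10, 30 and 60 min. Organs were removed, weighed and γ-counted against diluted aliquots of the injectate, giving % dose per gram. Stomach and intestine were expressed per organ. The brain ratio is 2 min/60 min uptake. Values are mean ± SD.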

[14] = Displacement of [125I]-IMPY from amyloid beta (1 to 42) fibrils after 2 hrs by gamma-counting analysis
Outline: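 Competition binding with aggregated Aβ1-42 fibrils and [125I]IMPY (60000−100000 cpm/100 μL) in 0.05% BSA (1 mL total); inhibitors 10⁻⁴−10^−8.5 M in ethanol. Incubated 37 °C for 2 h, then GF/B vacuum filtration with PBS (0.02 M, pH 7.4) washes and γ counting. Three repeats; IC50 converted to Ki by Cheng−Prusoff.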

Bone [15] = experiment: Drug uptake in ICR mouse bone at 370 kBq/100 ul, iv at 2 mins by gamma-counting analysis; assay type: ADME, organism-based, Bone element; conditions: in vivo; outline: as §1
Heart [16] = experiment: Drug uptake in ICR mouse heart at 370 kBq/100 ul, iv at 60 mins by gamma-counting analysis; assay type: ADME, organism-based; conditions: in vivo, 1 h; outline: as §1
Liver [17] = experiment: Drug uptake in ICR mouse liver at 370 kBq/100 ul, iv at 60 mins by gamma-counting analysis; assay type: ADME, organism-based; conditions: in vivo, 1 h; outline: as §1
Blood [18] = experiment: Drug uptake in ICR mouse blood at 370 kBq/100 ul, iv at 10 mins by gamma-counting analysis; assay type: ADME, organism-based; conditions: in vivo; outline: as §1
Brain [19] = experiment: Drug uptake in wild type C57BL6 mouse brain at 19.2 MBq, iv after 30 mins by autoradiographic analysis; assay type: ADME, organism-based; conditions: in vivo, 0.5 h
Heart [20] = experiment: Drug uptake in ICR mouse heart at 370 kBq/100 ul, iv at 30 mins by gamma-counting analysis; assay type: ADME, organism-based; conditions: in vivo, 0.5 h; outline: as §1
Brain [21] = experiment: Drug uptake in ICR mouse brain at 370 kBq/100 ul, iv at 10 mins by gamma-counting analysis; assay type: ADME, organism-based; conditions: in vivo; outline: as §1
Lung [22] = experiment: Drug uptake in ICR mouse lung at 370 kBq/100 ul, iv at 10 mins by gamma-counting analysis; assay type: ADME, organism-based; conditions: in vivo; outline: as §1
Bone [23] = experiment: Drug uptake in ICR mouse bone at 370 kBq/100 ul, iv at 10 mins by gamma-counting analysis; assay type: ADME, organism-based, Bone element; conditions: in vivo; outline: as §1
Liver [24] = experiment: Drug uptake in ICR mouse liver at 370 kBq/100 ul, iv at 2 mins by gamma-counting analysis; assay type: ADME, organism-based; conditions: in vivo; outline: as §1
Spleen [25] = experiment: Drug uptake in ICR mouse spleen at 370 kBq/100 ul, iv at 10 mins by gamma-counting analysis; assay type: ADME, organism-based; conditions: in vivo; outline: as §1
Intestine [26] = experiment: Drug uptake in ICR mouse intestine assessed per organ at 370 kBq/100 ul, iv at 10 mins by gamma-counting analysis; assay type: ADME, organism-based; conditions: in vivo; outline: as §2
Stomach [27] = experiment: Drug uptake in ICR mouse stomach assessed per organ at 370 kBq/100 ul, iv at 30 mins by gamma-counting analysis; assay type: ADME, organism-based; conditions: in vivo, 0.5 h; outline: as §2
Brain [28] = experiment: Drug uptake in ICR mouse brain at 370 kBq/100 ul, iv at 30 mins by gamma-counting analysis; assay type: ADME, organism-based; conditions: in vivo, 0.5 h; outline: as §1
Kidney [29] = experiment: Drug uptake in ICR mouse kidney at 370 kBq/100 ul, iv at 10 mins by gamma-counting analysis; assay type: ADME, organism-based; conditions: in vivo; outline: as §1
Heart [30] = experiment: Drug uptake in ICR mouse heart at 370 kBq/100 ul, iv at 10 mins by gamma-counting analysis; assay type: ADME, organism-based; conditions: in vivo; outline: as §1
Blood [31] = experiment: Drug uptake in ICR mouse blood at 370 kBq/100 ul, iv at 30 mins by gamma-counting analysis; assay type: ADME, organism-based; conditions: in vivo, 0.5 h; outline: as §1
Intestine [32] = experiment: Drug uptake in ICR mouse intestine assessed per organ at 370 kBq/100 ul, iv at 2 mins by gamma-counting analysis; assay type: ADME, organism-based; conditions: in vivo; outline: as §2
Lung [33] = experiment: Drug uptake in ICR mouse lung at 370 kBq/100 ul, iv at 30 mins by gamma-counting analysis; assay type: ADME, organism-based; conditions: in vivo, 0.5 h; outline: as §1
Blood [34] = experiment: Drug uptake in ICR mouse blood at 370 kBq/100 ul, iv at 2 mins by gamma-counting analysis; assay type: ADME, organism-based; conditions: in vivo; outline: as §1
Liver [35] = experiment: Drug uptake in ICR mouse liver at 370 kBq/100 ul, iv at 10 mins by gamma-counting analysis; assay type: ADME, organism-based; conditions: in vivo; outline: as §1

- Drug uptake (Heart [1]): 4.66 % ID/g
- Drug uptake (Bone [2]): 2.34 % ID/g
- Drug uptake (Spleen [3]): 1.63 % ID/g
- remaining at 1 h, 1.85 MBq [4]: > 95%
- logD at 0.05 h [5]: 3.52
- Drug uptake (Kidney [6]): 7.45 % ID/g
- Drug uptake (Intestine [7]): 39.05 %ID
- Drug uptake (Kidney [8]): 2.17 % ID/g
- Drug uptake (Liver [9]): 3.95 % ID/g
- Drug uptake (Kidney [10]): 3.04 % ID/g
- Drug uptake (Brain [11]): 7.23 % ID/g
- Drug uptake (Spleen [12]): 3.32 % ID/g
- Drug uptake (Stomach [13]): 3.89 %ID
- Ki [14]: 8 nM
- Drug uptake (Bone [15]): 1.18 % ID/g
- Drug uptake (Heart [16]): 2.05 % ID/g
- Drug uptake (Liver [17]): 2.64 % ID/g
- Drug uptake (Blood [18]): 2.55 % ID/g
- Drug uptake (Brain [19]): Not Active
- Drug uptake (Heart [20]): 1.84 % ID/g
- Drug uptake (Brain [21]): 2.24 % ID/g
- Drug uptake (Lung [22]): 2.8 % ID/g
- Drug uptake (Bone [23]): 1.11 % ID/g
- Drug uptake (Liver [24]): 10.48 % ID/g
- Drug uptake (Spleen [25]): 2.13 % ID/g
- Drug uptake (Intestine [26]): 19.61 %ID
- Drug uptake (Stomach [27]): 3.11 %ID
- Drug uptake (Brain [28]): 1.69 % ID/g
- Drug uptake (Kidney [29]): 3.52 % ID/g
- Drug uptake (Heart [30]): 2.34 % ID/g
- Drug uptake (Blood [31]): 2.55 % ID/g
- Drug uptake (Intestine [32]): 9.87 %ID
- Drug uptake (Lung [33]): 2.29 % ID/g
- Drug uptake (Blood [34]): 3.36 % ID/g
- Drug uptake (Liver [35]): 8.5 % ID/g
SMILES: CNc1ccc(-c2nc3cc(OCC[18F])ccc3o2)cn1
